From PubChem
DENV2 CPE: inhibitors of DENV2 cytopathic effect | DENV2-infected cells, cytopathic effect rescue, plate reader | hit rate 1.7% among 350,000 | CPE inhibition, % at 9.99 µM | AID 651640; in the data active = CPE inhibition above about 20%, passing the limit was not always enough; inconclusive = no clear call, values can overlap the other calls; tested in BHK-21 cells;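 also: 0% = median of neutral control wells and 100% = median of positive control wells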
rRNA inh HTS: inhibits bacterial ribosomal RNA function over humanized ribosomes; E. coli WT GFP vs humanized-ribosome RFP mutants, fluorescence, 24 h; active compounds read low; DMSO median 0, no signal -100; AID 720706; GFP signal change (wild-type ribosome), % (concentration not given with the values); hit rate 1.6% among 350,000;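 active = significant combined selectivity score with lowered wild-type GFP, culture density cut under 30%, mutant RFP and density less affected; inactive = any of these conditions unmet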
PfHsp90 yeast 2: reduces growth (ATP signal) of yeast expressing P. falciparum Hsp90; inhibition, % at 9.4 µM; S. cerevisiae expressing PfHsp90, BacTiter-Glo ATP, 48 h; yeast lacking PDR1 and PDR3 efflux regulators; hit rate 0.32% among 310,000;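 active = every replicate shows inhibition above about 80%, whatever the replicate mean, limit read from the data; inconclusive = mean inhibition reaches the set limit but some replicate falls short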;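 also: 0% = DMSO neutral controls and 100% = 20 µM radicicol positive controls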
Cneo AK release: causes C. neoformans cell lysis | adenylate kinase release luminescence, 4 h; normalised: neutral wells 0, clomiphene wells 100 | lysis activity, % at 15 µM | hit rate 0.2% among 360,000;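 active = mean lysis activity across replicates of at least 80%, whatever share of replicates individually reach that level; inactive = mean lysis activity below 80%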
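Test system: log-phase Cryptococcus neoformans yeast cells; Quantity: yeast cell density of 5 × 10^6 cells/mL; Buffer or medium: YPD; Doses: single compound concentration per well; Timing: 4 h at 37 °C static, read 1 h later; Measured by: AK luminescence; Read-out basis: lysis from increased AK signal; Control set: Clomiphene as positive control.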
S100A4 MyoIIA: blocks human S100A4 binding to myosin IIA peptide; P26447; S100A4/TAMRA-MyoIIA peptide fluorescence polarization; inhibition, % at 10.7 µM; hit rate 0.14% among 360,000;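 active = mean inhibition of at least 70% across replicates, with every replicate also reaching that level; inconclusive = mean inhibition reaches 70% but some replicates fall short; inactive = mean inhibition below 70%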
Target sequence (P26447 whole entry, looked up): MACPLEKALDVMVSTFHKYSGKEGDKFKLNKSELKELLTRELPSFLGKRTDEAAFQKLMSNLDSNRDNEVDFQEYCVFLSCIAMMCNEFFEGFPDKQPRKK
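Assay system: human S100A4 monomer with TAMRA-labelled myosin IIA peptide / Buffer or medium: Calcium-containing HEPES buffer, pH 7.2 / Reagent: TAMRA-labelled myosin IIA heavy-chain peptide probe, 5 nM / Compound: one dose per compound / Timing: polarization read 5 min after assay mix addition, stable 5–60 min / Benchmarks: neutral control DMSO, positive control TFP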
MLL AF4-AF9 inh: MLL-AF4/AF9 protein interaction inhibition | P42568 | AlphaScreen, biotin-AF4 peptide binding to FLAG-AF9 | inhibition, % at 10 µM | hit rate 0.47% among 350,000 | AID 651704;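 active = every replicate reaching a set inhibition limit, whatever the replicate mean, cut at about 25% in these data; inconclusive = mean inhibition reaches that limit but some replicates miss it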;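 also: 0% = plate neutral control median and 100% = total signal loss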
Target sequence (P42568 whole entry, looked up): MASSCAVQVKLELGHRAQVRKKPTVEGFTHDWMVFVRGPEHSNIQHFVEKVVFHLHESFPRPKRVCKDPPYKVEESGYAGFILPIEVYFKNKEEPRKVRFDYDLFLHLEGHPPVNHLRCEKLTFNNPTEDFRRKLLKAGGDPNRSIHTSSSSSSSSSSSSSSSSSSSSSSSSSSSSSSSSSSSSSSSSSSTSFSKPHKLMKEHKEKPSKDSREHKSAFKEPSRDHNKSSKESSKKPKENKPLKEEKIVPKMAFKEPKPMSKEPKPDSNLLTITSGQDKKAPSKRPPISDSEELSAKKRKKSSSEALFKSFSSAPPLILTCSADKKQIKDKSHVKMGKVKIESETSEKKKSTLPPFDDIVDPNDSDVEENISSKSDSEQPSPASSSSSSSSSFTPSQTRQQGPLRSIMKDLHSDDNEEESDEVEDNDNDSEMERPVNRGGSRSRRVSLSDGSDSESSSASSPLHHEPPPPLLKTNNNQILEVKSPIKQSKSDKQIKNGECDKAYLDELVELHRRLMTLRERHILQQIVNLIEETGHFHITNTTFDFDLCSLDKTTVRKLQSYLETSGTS
The depositor's hits bear a star; ? = inconclusive; nt = no result given; ! = repeats disagree. This is a sample that favours compounds with a hit; in the whole collection about 3.2% have one here.

SMILES | DENV2 CPE | rRNA inh HTS | PfHsp90 yeast 2 | Cneo AK release | S100A4 MyoIIA | MLL AF4-AF9 inh
CCN(C(=O)COC(=O)c1cc(-c2ccccc2)nn1-c1ccccc1)C1CCS(=O)(=O)C1 (configuration not stated) | -3 | -31* | -12 | 1 | 4 | -2
Cc1ccc(C2(c3noc(CN(C)Cc4ccccn4)n3)CCCC2)cc1 | ? | -20 | 20 | -2 | 1 | 1
CCn1cc(CN2CCCC(C(=O)c3ccc(-c4ccccc4)c(F)c3)C2)cn1 (configuration not stated) | -3 | -13 | 19 | -1 | -3 | 14
Cc1ccc(CN=c2c([N+](=O)[O-])nn(-c3cccc(Cl)c3)n2O)cc1 | -3 | -24* | -79 | -4 | -5 | 5
CN(C)CCCN(C(=O)CCc1ccccc1)c1nc2c(F)cccc2s1 | nt | nt | -4 | 7 | nt | nt
C[C@@H]1CN([C@H](C)CO)C(=O)Cc2cc(NC(=O)CCN3CCOCC3)ccc2O[C@@H]1CN(C)Cc1ccc(Cl)c(Cl)c1 | 7 | -2 | nt | 2 | 1 | 3
CC1(CCc2ccccc2)NC(=O)N(Cc2cc([N+](=O)[O-])cc3c2OCOC3)C1=O (configuration not stated) | -6 | -24* | 24 | 1 | 3 | -1
C[C@H](CO)N1C[C@H](C)[C@@H](CN(C)C(=O)c2ccccn2)Oc2ncc(C#Cc3ccccn3)cc2C1=O | 7 | 4 | nt | -5 | 15 | -4
COc1ccc2c3c([nH]c2c1)[C@H](CO)N(C(=O)CN1CCOCC1)CC31CN(Cc2ccccc2)C1 | 52* | 6 | nt | nt | 0 | 8
C[C@@H]1CN([C@@H](C)CO)C(=O)c2cc(C3=CCCC3)cnc2O[C@H]1CN(C)S(=O)(=O)c1cn(C)cn1 | -4 | 0 | nt | 1 | 0 | -2
C[C@H]1CN([C@@H](C)CO)C(=O)Cc2cc(NC(=O)Nc3cccc4ccccc34)ccc2O[C@@H]1CN(C)Cc1ccc(C(F)(F)F)cc1 | 6 | 6 | nt | -2 | -16 | 0
CCC(=O)N(C)C[C@H]1Oc2ncc(C#CCc3ccccc3)cc2C(=O)N([C@H](C)CO)C[C@@H]1C | -6 | -1 | nt | 0 | -11 | -4
C[C@H](CO)N1C[C@H](C)[C@H](CN(C)CC2CC2)Oc2ccc(NC(=O)Nc3ccc(F)cc3)cc2CC1=O | 42* | nt | nt | 4 | 14 | 4
O=C(c1cccnc1)N1CC(=O)N2[C@H](C1)[C@H](c1ccc(-c3ccc(F)cc3)cc1)[C@@H]2CO | -5 | -1 | nt | nt | 8 | 31*
COc1cc2c(cc1OC)CN(CCC(C)c1ccc(Cl)cc1)CC2 (configuration not stated) | -5 | -33* | 2 | 2 | -3 | 9
C[C@@H]1CN([C@H](C)CO)C(=O)c2cc(NC(=O)Nc3ccc(F)cc3)ccc2O[C@@H](C)CCCCO[C@H]1CN(C)Cc1ccc2c(c1)OCO2 | -10 | -21 | nt | 19 | -4 | 19
CCCNC(=O)C[C@@H]1CC[C@H]2[C@@H](COC[C@H](O)CN2Cc2ccccc2F)O1 | -4 | -1 | nt | 97* | 4 | 0
CN(C)CC(=O)Nc1ccc2c(c1)[C@H]1C[C@@H](CC(=O)NC3CCCC3)O[C@H](CO)[C@H]1O2 | -2 | 2 | nt | 0 | -1 | -1
CCC(=O)Nc1ccc2c(c1)C(=O)N(C)[C@H]1CC[C@H](CC(=O)Nc3c(F)cccc3F)O[C@@H]1CO2 | nt | 2 | nt | -2 | nt | -3
O=C(Cc1cccnc1)N1[C@@H](CO)[C@@H]2c3ccccc3NC[C@@H]21 | 24* | 0 | nt | 0 | 8 | 1
COc1cc(OC)cc(-n2nnnc2SCC(=O)NCc2ccc3c(c2)OCO3)c1 | -5 | 6 | -14 | 2 | 5 | -44
C[C@H]1CCCCO[C@@H](CN(C)Cc2ccc(C(F)(F)F)cc2)[C@@H](C)CN([C@@H](C)CO)C(=O)c2cc(NC(=O)c3ccccc3)ccc2O1 | 23* | -2 | nt | -2 | -3 | 0
COc1ccc(-c2cnc3c(c2)C(=O)N([C@H](C)CO)C[C@H](C)[C@H](CN(C)Cc2ccc(F)cc2)O3)cc1 | 18 | nt | nt | 98* | 2 | -5
C[C@H]1CN([C@@H](C)CO)C(=O)c2cc(C#CCN(C)C)cnc2O[C@H]1CN(C)Cc1ccc(F)cc1 | 32* | 4 | nt | 58 | 9 | 5
O=C(COc1ccccc1/C=C\c1[nH]c(=O)[nH]c(=O)c1[N+](=O)[O-])Nc1ccccc1 | -3 | -31* | 0 | nt | 7 | -3
SMILES | DENV2 CPE | rRNA inh HTS | PfHsp90 yeast 2 | Cneo AK release | S100A4 MyoIIA | MLL AF4-AF9 inh
COc1ccc(CNC(=O)CNC(c2ccccc2)c2ccccc2)cc1OC | 4 | -28* | 12 | 0 | 1 | 2
Nc1cc(Cl)ccc1Oc1ccc2ccccc2c1 | -1 | -24* | -18 | nt | -2 | -51
CCCNC(=O)[C@H]1[C@H](CO)[C@H]2Cn3c(ccc(-c4cccnc4)c3=O)[C@@H]1N2C(=O)Nc1ccccc1 | -3 | 1 | nt | 2 | 1 | -2
O=C(Cc1cccnc1)N1CC2(C1)[C@H](c1ccccc1)[C@@H](CO)N2C(=O)C1CCOCC1 | -13 | 4 | nt | nt | nt | nt
COc1ccc(CNC(=O)C[C@H]2C[C@H]3c4cc(NS(=O)(=O)c5ccc(F)cc5)ccc4O[C@H]3[C@@H](CO)O2)cc1 | 3 | -4 | nt | -7 | 3 | -5
C/C(=N\Nc1ncc(Cl)cc1Cl)c1ccccn1 | nt | nt | 108* | nt | nt | nt
CN1[C@@H]2Cn3c(ccc(C4=CCCC4)c3=O)[C@H]1[C@@H](C(=O)N1CCCCC1)[C@@H]2CO | 110* | 4 | nt | 22 | 6 | -2
O=C1CN(C(=O)COC(=O)c2c(F)cccc2Cl)c2ccccc2N1 | 26* | -1 | 7 | 2 | 10 | 2
COc1cc(CC(C#N)(CO)c2nc3ccccc3[nH]2)ccc1OC(F)F (configuration not stated) | 47* | 3 | 8 | 10 | -5 | 0
O=C(CNC(=O)c1ccccc1)OCC(=O)c1ccccc1Cl | 28* | 1 | -10 | 0 | 1 | -3
CC(C)NC(=O)Nc1ccc2c(c1)C(=O)N([C@H](C)CO)C[C@H](C)[C@H](CN(C)CC1CC1)OCCCC[C@H](C)O2 | nt | 3 | nt | nt | nt | nt
Cc1c(N(C)C)c(=O)n(-c2ccccc2)n1C | 51* | 6 | -11 | 3 | -1 | nt
CCN(C[C@H]1[C@H](c2ccc(-c3ccccc3)cc2)[C@H](CO)N1C(C)=O)C(C)=O | 16 | -2 | nt | 9 | 17 | 3
O=C(O)c1ccc(C2(c3ccc(C(=O)O)cc3)OC(=O)c3ccccc32)cc1 | 2 | 4 | -2 | -1 | 0 | -13
